Laboratory results reported in ChEMBL document CHEMBL3797046, “Antioxidant Activity of Individual Steryl Ferulates from Various Cereal Grain Sources” (J Nat Prod, 2016).

Assays:
Format in all cases: physicochemical
[1] = Antioxidant activity assessed as hydroxyl radical scavenging activity at 5 uM by ESR spin trapping assay
How it was run: (§1)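 Hydroxyl radicals came from Fenton reaction (H2O2, EDTA, FeSO4 to start) with DMPO spin trap. Samples in ACN (stocks 0.03–0.3 mM) gave final 1.5, 2.5, 5.0 or 15.0 μM; ACN alone served as control. ESR signal was taken as the ratio of the DMPO adduct second-singlet amplitude to the TEMPO (2 μM, daily reference) first-singlet amplitude.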

[2] = Antioxidant activity assessed as superoxide anion radical scavenging activity at 160 uM measured as absorbance (t > infinity) recorded every min for 7 mins by nitroblue tetrazolium assay (reference value: 1.9 +/- 0.01)
How it was run: (§2)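 Superoxide came from hypoxanthine/xanthine oxidase (2 mM HPX, 0.56 U·mL−1 XOD stocks) with 0.34 mM NBT in 50 mM phosphate buffer pH 7.4. A560 was read every minute for 7 min. Pseudo-first-order rate constant k1 and final NBTH2 absorbance (t → ∞) came from curve-fitting absorbance vs time, with antioxidant at 40, 80 or 160 μM.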

[3] = Antioxidant activity assessed as DPPH radical scavenging activity measured as rate constant after 10 secs by UV-visible spectrophotometry; conditions: 10 s
How it was run: (§3)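 DPPH radical decay, antioxidant at 1.67, 16.7 or 60.0 μM. After 10 s of mixing with DPPH, A517 was read at once and then every 15 s for 5 min. The second-order rate constant k and the plateau absorbance (t → ∞) came from curve-fitting absorbance vs time under global second-order kinetics.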

[4] = Antioxidant activity assessed as superoxide anion radical scavenging activity at 40 uM measured as absorbance (t > infinity) recorded every min for 7 mins by nitroblue tetrazolium assay (reference value: 1.9 +/- 0.01); how it was run: as §2
[5] = Antioxidant activity assessed as DPPH radical scavenging activity at 16.7 uM measured as absorbance (t -> infinity) after 10 secs by UV-visible spectrophotometry; conditions: 10 s; how it was run: as §3
[6] = Antioxidant activity assessed as hydroxyl radical scavenging activity at 2.5 uM by ESR spin trapping assay; how it was run: as §1
[7] = Antioxidant activity assessed as DPPH radical scavenging activity at 1.67 uM measured as absorbance (t -> infinity) after 10 secs by UV-visible spectrophotometry; conditions: 10 s; how it was run: as §3
[8] = Antioxidant activity assessed as DPPH radical scavenging activity at 60 uM measured as absorbance (t -> infinity) after 10 secs by UV-visible spectrophotometry; conditions: 10 s; how it was run: as §3
[9] = Antioxidant activity assessed as hydroxyl radical scavenging activity at 1.5 uM by ESR spin trapping assay; how it was run: as §1
[10] = Antioxidant activity assessed as superoxide anion radical scavenging activity at 80 uM measured as absorbance (t > infinity) recorded every min for 7 mins by nitroblue tetrazolium assay (reference value: 1.9 +/- 0.01); how it was run: as §2
[11] = Antioxidant activity assessed as superoxide anion radical scavenging activity at 80 uM measured as rate constant recorded every min for 7 mins by nitroblue tetrazolium assay (reference value: 0.188 +/- 0.001 /min); how it was run: as §2
[12] = Antioxidant activity assessed as superoxide anion radical scavenging activity at 160 uM measured as rate constant recorded every min for 7 mins by nitroblue tetrazolium assay (reference value: 0.188 +/- 0.001 /min); how it was run: as §2
[13] = Antioxidant activity assessed as superoxide anion radical scavenging activity at 40 uM measured as rate constant recorded every min for 7 mins by nitroblue tetrazolium assay (reference value: 0.188 +/- 0.001 /min); how it was run: as §2
[14] = Antioxidant activity assessed as hydroxyl radical scavenging activity at 15 uM by ESR spin trapping assay; how it was run: as §1
[15] = Antioxidant activity assessed as superoxide anion radical scavenging activity measured as rate constant recorded every min for 7 mins by nitroblue tetrazolium assay; how it was run: as §2

COC(=O)/C=C/c1ccc(O)c(OC)c1
Activity [1]: 36% | Activity [2]: 1.6 | K [3]: 14000 M⁻¹ s⁻¹ | Activity [4]: 1.9 | Activity [5]: 0.896 | Activity [6]: 31% | Activity [7]: 1.008 | Activity [8]: 0.57 | Activity [9]: 19% | Activity [10]: 1.72 | K [11]: 0.15 min⁻¹ | K [12]: 0.14 min⁻¹ | K [13]: 0.15 min⁻¹ | Activity [14]: 43%

CC[C@H](/C=C/[C@@H](C)[C@H]1CC[C@H]2[C@@H]3CC=C4C[C@@H](OC(=O)/C=C/c5ccc(O)c(OC)c5)CC[C@]4(C)[C@H]3CC[C@]12C)C(C)C
Activity [1]: 30% | Activity [2]: 1.78 | K [3]: 12000 M⁻¹ s⁻¹ | Activity [4]: 1.68 | Activity [5]: 1.01 | Activity [6]: 26% | Activity [7]: 1.144 | Activity [8]: 0.72 | Activity [9]: 23% | Activity [10]: 1.76 | K [11]: 0.11 min⁻¹ | K [12]: 0.11 min⁻¹ | K [13]: 0.18 min⁻¹ | Activity [14]: 44% | Activity [15]: Dose-dependent effect

COc1cc(/C=C/C(=O)O[C@H]2CC[C@@]3(C)[C@@H](CC[C@@H]4[C@@H]3CC[C@]3(C)[C@@H]([C@H](C)CC[C@@H](C)C(C)C)CC[C@@H]43)C2)ccc1O
Activity [1]: 34% | Activity [2]: 1.57 | K [3]: 18000 M⁻¹ s⁻¹ | Activity [4]: 1.89 | Activity [5]: 1.091 | Activity [6]: 27% | Activity [7]: 1.198 | Activity [8]: 0.79 | Activity [9]: 23% | Activity [10]: 1.47 | K [11]: 0.19 min⁻¹ | K [12]: 0.13 min⁻¹ | K [13]: 0.13 min⁻¹ | Activity [14]: 43%

CC[C@H](CC[C@@H](C)[C@H]1CC[C@H]2[C@@H]3CC=C4C[C@@H](OC(=O)/C=C/c5ccc(O)c(OC)c5)CC[C@]4(C)[C@H]3CC[C@]12C)C(C)C
Activity [1]: 31% | Activity [2]: 1.16 | K [3]: 13000 M⁻¹ s⁻¹ | Activity [4]: 1.64 | Activity [5]: 0.944 | Activity [6]: 24% | Activity [7]: 1.298 | Activity [8]: 0.64 | Activity [9]: 20% | Activity [10]: 1.38 | K [11]: 0.19 min⁻¹ | K [12]: 0.13 min⁻¹ | K [13]: 0.19 min⁻¹ | Activity [14]: 43% | Activity [15]: Dose-dependent effect

CC[C@H](CC[C@@H](C)[C@H]1CC[C@H]2[C@@H]3CC[C@H]4C[C@@H](OC(=O)/C=C/c5ccc(O)c(OC)c5)CC[C@]4(C)[C@H]3CC[C@]12C)C(C)C
Activity [1]: 28% | Activity [2]: 1.47 | K [3]: 15000 M⁻¹ s⁻¹ | Activity [4]: 1.85 | Activity [5]: 0.991 | Activity [6]: 25% | Activity [7]: 1.156 | Activity [8]: 0.64 | Activity [9]: 22% | Activity [10]: 1.35 | K [11]: 0.21 min⁻¹ | K [12]: 0.14 min⁻¹ | K [13]: 0.14 min⁻¹ | Activity [14]: 40%

COc1cc(/C=C/C(=O)O[C@H]2CC[C@@]3(C)C(=CC[C@H]4[C@@H]5CC[C@H]([C@H](C)CC[C@@H](C)C(C)C)[C@@]5(C)CC[C@@H]43)C2)ccc1O
Activity [1]: 29% | Activity [2]: 1.19 | K [3]: 13000 M⁻¹ s⁻¹ | Activity [4]: 1.65 | Activity [5]: 1.045 | Activity [6]: 25% | Activity [7]: 1.273 | Activity [8]: 0.7 | Activity [9]: 21% | Activity [10]: 1.4 | K [11]: 0.18 min⁻¹ | K [12]: 0.13 min⁻¹ | K [13]: 0.17 min⁻¹ | Activity [14]: 39% | Activity [15]: Dose-dependent effect

COc1cc(/C=C/C(=O)O[C@H]2CC[C@@]3(C)C(=CC[C@H]4[C@@H]5CC[C@H]([C@H](C)CCCC(C)C)[C@@]5(C)CC[C@@H]43)C2)ccc1O
Activity [1]: 30% | Activity [2]: 1.82 | K [3]: 12000 M⁻¹ s⁻¹ | Activity [4]: 1.76 | Activity [5]: 0.979 | Activity [6]: 24% | Activity [7]: 1.245 | Activity [8]: 0.74 | Activity [9]: 24% | Activity [10]: 1.71 | K [11]: 0.11 min⁻¹ | K [12]: 0.11 min⁻¹ | K [13]: 0.17 min⁻¹ | Activity [14]: 40% | Activity [15]: Dose-dependent effect

CCOC(=O)/C=C/c1ccc(O)c(OC)c1 [ETHYL FERULATE]
Activity [1]: 36% | Activity [2]: 1.6 | K [3]: 13000 M⁻¹ s⁻¹ | Activity [4]: 1.9 | Activity [5]: 0.851 | Activity [6]: 29% | Activity [7]: 0.992 | Activity [8]: 0.58 | Activity [9]: 19% | Activity [10]: 1.7 | K [11]: 0.16 min⁻¹ | K [12]: 0.13 min⁻¹ | K [13]: 0.14 min⁻¹ | Activity [14]: 42%

COc1cc(/C=C/C(=O)O)ccc1O [FERULATE]
Activity [1]: 33% | Activity [2]: 1.03 | K [3]: 12000 M⁻¹ s⁻¹ | Activity [4]: 1.27 | Activity [5]: 0.913 | Activity [6]: 26% | Activity [7]: 1.232 | Activity [8]: 0.53 | Activity [9]: 23% | Activity [10]: 1.4 | K [11]: 0.14 min⁻¹ | K [12]: 0.19 min⁻¹ | K [13]: 0.2 min⁻¹ | Activity [14]: 40%

Oc1cccc(O)c1O [PYROGALLOL]
K [3]: 120000 M⁻¹ s⁻¹
